Data taken from PubChem BioAssay.
Active and inactive are the calls of the source.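 The calls were made as follows, unless noted: active = viability at or below 30% in both replicate assays; inconclusive = viability at or below 30% in just one of the two assays; inactive = the rest.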

How the values were obtained:
[1] = Her2 expression decrease, cell viability multiplex – SKBR3 breast tumor cells, AlphaScreen, ATP viability, primary screen (AID 461;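 active = Her2 level under about 52% in both replicate screens, with viability over 70% of control, limit read from the data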;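 as to Her2 level: lower value means less Her2 protein in the cells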;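 as to viability: percent of carrier control wells set as 100% viability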); conditions: SKBR3 Her2 protein level, 18-24 h, measured here: SKBR3 viability, ATP luminescence, at 10 µM
[2] = biological target: Receptor tyrosine-protein kinase erbB-2 (Homo sapiens) (UniProt P04626); experiment: as above; conditions: 18-24 h, at 10 µM, stronger effect = lower value
[3] = reduced viability of SK-BR-3 breast cancer cells – cell-based, 24 h, human, pilot screen (AID 572;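 active = viability at or below 10% of carrier control in both of two separate runs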;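 also: compound exposure lasted between 18 and 24 h rather than exactly 24 h; 100% = carrier-treated control wells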); conditions: SK-BR-3 viability, CellTiter-Glo luminescence, at 10 µM, stronger effect = lower value
[4] = HUVEC growth inhibition – cell-based, human, primary screen (AID 575); conditions: HUVEC proliferation, CellTiter-Glo luminescence, 72 h; at 10 µM; stronger effect = lower value;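 also: 100% = median of untreated cell wells with 0.1% DMSO on each plate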
In short: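 Assay system: Primary human umbilical vein endothelial cells | Quantity: 1250 cells per well | Medium: Supplemented EBM, 2% fetal bovine serum | Detection: CellTiter-Glo luminescence measuring cellular ATP | Read-out: % viability vs DMSO wells | Plate: Collagen-coated 384-well format | Times: 72 h exposure, 37 °C, 5% CO2, 30 min RT equilibration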

[5] = H69AR cell proliferation blockers – human, duplicate replicates, primary screen (AID 580;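 active = viability at or under a set limit in both replicates, limit being median viability minus 3 SD, cut at about 48% in these data, passing the limit was not always enough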;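 also: 100% = mean luminescence of untreated wells and 0% = no signal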); conditions: H69AR lung tumor cells viability, ATP luminescence, 72 h; at 10 µM; stronger effect = lower value
[6] = MRP1 drug-resistance reversers in H69AR cells – cell-based, doxorubicin co-treatment, pilot screen (AID 601;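 active = viability loss from added drug above about 55%, and viability with drug at most 40%, in both replicates, limit read from the data, passing the limit was not always enough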); conditions: CellTiter-Glo, 72 h, at 10 µM; for differential viability (reversal): stronger effect = higher value
[7] = yeast transport mutant growth inhibition pilot in 384-well plates, post-Golgi transport modulator project (AID 636; in the data active = inhibition above about 31%); conditions: absorbance 615 nm, about 18 h, stronger effect = higher value
[8] = growth suppression of yeast trafficking mutant, preliminary HTS, modulators of trafficking downstream of Golgi apparatus project, 1536-format plate, OD 615 nm (AID 637; in the data active = inhibition above about 30%); conditions: yeast transport mutant growth, absorbance 615 nm, 18 h; stronger effect = higher value
[9] = H69AR cells + 2 uM doxorubicin, measured here: viability with 2 uM doxorubicin, stronger effect = lower value
[10] = H69AR cells, compound alone cytotoxicity

Sequence of Receptor tyrosine-protein kinase erbB-2 (Homo sapiens) (P04626 whole entry, looked up): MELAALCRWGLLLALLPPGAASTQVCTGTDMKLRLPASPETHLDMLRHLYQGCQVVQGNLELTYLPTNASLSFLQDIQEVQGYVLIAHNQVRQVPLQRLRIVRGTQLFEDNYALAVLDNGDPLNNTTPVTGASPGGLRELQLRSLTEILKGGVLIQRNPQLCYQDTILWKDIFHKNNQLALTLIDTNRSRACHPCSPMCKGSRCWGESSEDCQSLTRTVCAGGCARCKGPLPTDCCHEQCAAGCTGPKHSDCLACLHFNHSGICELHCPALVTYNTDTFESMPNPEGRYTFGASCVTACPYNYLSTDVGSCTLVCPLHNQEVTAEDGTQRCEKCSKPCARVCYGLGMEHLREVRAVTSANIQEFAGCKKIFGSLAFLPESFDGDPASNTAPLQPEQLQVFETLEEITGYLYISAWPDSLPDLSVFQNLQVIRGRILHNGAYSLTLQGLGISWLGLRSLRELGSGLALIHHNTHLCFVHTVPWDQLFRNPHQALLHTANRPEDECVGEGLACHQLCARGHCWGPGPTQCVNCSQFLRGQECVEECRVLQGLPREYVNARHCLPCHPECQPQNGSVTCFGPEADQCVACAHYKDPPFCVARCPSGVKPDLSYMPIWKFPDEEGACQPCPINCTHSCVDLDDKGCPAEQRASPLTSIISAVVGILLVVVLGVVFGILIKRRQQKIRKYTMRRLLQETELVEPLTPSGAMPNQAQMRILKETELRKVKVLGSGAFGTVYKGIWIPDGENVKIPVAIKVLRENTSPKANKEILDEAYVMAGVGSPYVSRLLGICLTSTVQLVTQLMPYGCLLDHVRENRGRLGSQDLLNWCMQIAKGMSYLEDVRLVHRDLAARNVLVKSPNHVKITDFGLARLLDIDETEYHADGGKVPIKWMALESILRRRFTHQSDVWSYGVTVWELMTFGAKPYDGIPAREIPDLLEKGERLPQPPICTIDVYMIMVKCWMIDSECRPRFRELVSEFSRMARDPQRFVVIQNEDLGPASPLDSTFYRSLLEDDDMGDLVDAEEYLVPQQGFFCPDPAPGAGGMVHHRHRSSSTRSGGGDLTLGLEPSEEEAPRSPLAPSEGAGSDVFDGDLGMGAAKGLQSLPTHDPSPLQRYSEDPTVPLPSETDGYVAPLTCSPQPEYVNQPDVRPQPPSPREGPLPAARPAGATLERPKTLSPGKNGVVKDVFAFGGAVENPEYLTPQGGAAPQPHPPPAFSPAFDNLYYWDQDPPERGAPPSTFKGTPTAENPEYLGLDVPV

Row | Compound | viability [1] | Her2 level [2] | viability [3] | viability [4] | viability [5] | differential viability (reversal) ([6]; H69AR cells + 2 uM doxorubicin) | viability [6, 9] | viability [6, 10] | inhibition [7] | inhibition [8]
1 | CCOC(=O)N1CCC(NC(=O)c2ccc(OC)c(CN3CC(=O)N4CCCC4C3=O)c2)CC1 (stereo not given) | 93.5% | 93% (inactive) | 93.5% (inactive) | 111% (inactive) | 96% (inactive) | 10% (inactive) | 85.9% | 96% | -5.92% (inactive) | -3.49% (inactive)
2 | CC(C)=CCSc1nnc(CCNC(=O)OC(C)(C)C)o1 | 96% | 85.5% (inactive) | 96% (inactive) | 87.2% (inactive) | 96.6% (inactive) | 17.2% (inactive) | 79.3% | 96.6% | -4.8% (inactive) | 16.6% (inactive)
3 | CC(CCc1ccccc1)NC(=O)c1ccc(Br)o1 (stereo not given) | 110% | 86% (inactive) | 110% (inactive) | 88.5% (inactive) | 93.5% (inactive) | 9.45% (inactive) | 84% | 93.5% | -4.93% (inactive) | 0.63% (inactive)
4 | O=C(CS(=O)(=O)c1cn(Cc2ccc(Cl)cc2)c2ccccc12)N1CCOCC1 | 84% | 92.5% (inactive) | 84% (inactive) | 105% (inactive) | 97% (inactive) | 8.43% (inactive) | 88.6% | 97% | -1.87% (inactive) | -2.62% (inactive)
5 | CCC(C)(C)n1nnnc1C(c1ccc(OC)c(OC)c1)N1CCN(c2ccccc2)CC1 (stereo not given) | 85% | 86% (inactive) | 85% (inactive) | 90.2% (inactive) | 88.8% (inactive) | 9.98% (inactive) | 78.9% | 88.8% | -7.67% (inactive) | -0.16% (inactive)
6 | Cc1cc(-c2ccccc2)nc2cc(C(N)=O)nn12 | 102% | 94% (inactive) | 102% (inactive) | 101% (inactive) | 96% (inactive) | 8.83% (inactive) | 87.1% | 96% | -2.63% (inactive) | 1.61% (inactive)
7 | CCn1c(C(Cc2ccccc2)NC(=O)COC)nc2ccccc21 (stereo not given) | 102% | 92% (inactive) | 102% (inactive) | 102% (inactive) | 87.4% (inactive) | 8.84% (inactive) | 78.6% | 87.4% | -6.13% (inactive) | 4% (inactive)
8 | S=C(NCC1CCCO1)n1nnc2ccccc21 (stereo not given) | 121% | 49% (active) | 121% (inactive) | 66.2% (inactive) | 74.8% (inactive) | 0.715% (inactive) | 74.1% | 74.8% | -1.07% (inactive) | -0.95% (inactive)
9 | COc1ccc(CC(=O)OCn2nnc3ccccc3c2=O)cc1 | 101% | 86% (inactive) | 101% (inactive) | 90.5% (inactive) | 98% (inactive) | -3.25% (inactive) | 101% | 98% | -5.6% (inactive) | -5.56% (inactive)
10 | O=C(CSc1nc(O)cc(=O)n1-c1ccccc1)N1CCCCC1 | 100% | 77% (inactive) | 100% (inactive) | 80.8% (inactive) | 98.8% (inactive) | 2.4% (inactive) | 96.4% | 98.8% | -6.44% (inactive) | 3.97% (inactive)
11 | Cc1occc1C(=O)Nc1cccnc1 | 101% | 92% (inactive) | 101% (inactive) | 100% (inactive) | 97.7% (inactive) | 3.58% (inactive) | 94.1% | 97.7% | -7.73% (inactive) | 2.9% (inactive)
12 | O=C1OC(N2CCN(c3ccccn3)CC2)c2ccccc21 (stereo not given) | 94% | 80.5% (inactive) | 94% (inactive) | 105% (inactive) | 96.8% (inactive) | 7.36% (inactive) | 89.4% | 96.8% | -4.53% (inactive) | 1.48% (inactive)
13 | COC(=O)CSc1nc2sc3c(c2c(=O)n1C1CCCCC1)CCN(C)C3 | 102% | 75.5% (inactive) | 102% (inactive) | 84.7% (inactive) | 95% (inactive) | 2.91% (inactive) | 92.1% | 95% | -5.66% (inactive) | 1.83% (inactive)
14 | C=CCn1c(SCc2ccc3nonc3c2)nnc1-c1cccs1 | 84% | 79.5% (inactive) | 84% (inactive) | 85.8% (inactive) | 87.3% (inactive) | 2.61% (inactive) | 84.7% | 87.3% | -5.47% (inactive) | 0.98% (inactive)
15 | COC(=O)c1ccccc1NC(=O)Nc1cc(C)cc(C)n1 | 96% | 86% (inactive) | 96% (inactive) | 103% (inactive) | 102% (inactive) | 6.95% (inactive) | 94.8% | 102% | -1.58% (inactive) | -1.9% (inactive)
16 | O=C(O)c1cccc(NC(=O)C2C3C=CC(C3)C2C(=O)OCC(F)(F)C(F)F)c1 (stereo not given) | 102% | 91.5% (inactive) | 102% (inactive) | 94% (inactive) | 89% (inactive) | 0.695% (inactive) | 88.3% | 89% | -5.79% (inactive) | -1.33% (inactive)
17 | CCCn1c(SCC(=O)Nc2nnc(-c3ccccc3)s2)nnc1-c1ccccn1 | 98.5% | 112% (inactive) | 98.5% (inactive) | 84.6% (inactive) | 102% (inactive) | 5.49% (inactive) | 96.8% | 102% | -2.7% (inactive) | 25% (inactive)
18 | CCCCOc1ccccc1NC(=O)c1ccco1 | 87% | 93% (inactive) | 87% (inactive) | 76.6% (inactive) | 62.9% (inactive) | -14.4% (inactive) | 77.3% | 62.9% | -0.93% (inactive) | -0.16% (inactive)
19 | COc1cc(NC(=O)c2ccc(COCC(F)(F)F)o2)cc(OC)c1OC | 95% | 84% (inactive) | 95% (inactive) | 92.8% (inactive) | 99.6% (inactive) | 20.1% (inactive) | 79.5% | 99.6% | -1.45% (inactive) | 2.58% (inactive)
20 | Cc1cc(C)n(C(=O)CCCCCC(=O)n2nc(C)cc2C)n1 | 116% | 86.5% (inactive) | 116% (inactive) | 105% (inactive) | 105% (inactive) | 10.8% (inactive) | 94.5% | 105% | -9.32% (inactive) | -2.86% (inactive)
21 | COc1cc(N=c2ssnc2Cl)cc(OC)c1 | 84.5% | 111% (inactive) | 84.5% (inactive) | 78% (inactive) | 3.23% (active) | -1.38% (inactive) | 4.61% | 3.23% | -5% (inactive) | 0.48% (inactive)
22 | CSc1ccccc1C(=O)NC1CC2CCC1C2 (stereo not given) | 102% | 89.5% (inactive) | 102% (inactive) | 92.9% (inactive) | 94.8% (inactive) | 7.59% (inactive) | 87.2% | 94.8% | -5.33% (inactive) | 5.65% (inactive)
23 | C(#Cc1ccccc1)Cn1nnc2ccccc21 | 80.5% | 86.5% (inactive) | 80.5% (inactive) | 99% (inactive) | 83.1% (inactive) | 7.46% (inactive) | 75.6% | 83.1% | 0.9% (inactive) | 4.33% (inactive)
24 | COc1ccc2ccccc2c1CN1CCCC(CO)C1 (stereo not given) | 92.5% | 85.5% (inactive) | 92.5% (inactive) | 92.9% (inactive) | 82% (inactive) | 1.51% (inactive) | 80.5% | 82% | -1.82% (inactive) | 0.82% (inactive)
25 | CC(=O)Nc1ccc(-c2cc3ccccc3o2)cc1 | 103% | 89% (inactive) | 103% (inactive) | 82.4% (inactive) | 95.9% (inactive) | 12% (inactive) | 83.9% | 95.9% | -6.44% (inactive) | -5.08% (inactive)
26 | COc1ccc(N2CCN(C(=O)CCNS(=O)(=O)c3ccc(Br)s3)CC2)cc1 | 64% | 91.5% (inactive) | 64% (inactive) | 80.1% (inactive) | 88.7% (inactive) | -3.66% (inactive) | 92.3% | 88.7% | -4.55% (inactive) | 6.72% (inactive)
27 | N#CC(C(=O)CCN1C(=O)C2CC=CCC2C1=O)c1nc2ccccc2[nH]1 (stereo not given) | 116% | 98% (inactive) | 116% (inactive) | 95.9% (inactive) | 91.1% (inactive) | 3.88% (inactive) | 87.2% | 91.1% | -5.07% (inactive) | 6.23% (inactive)
28 | COc1ccc(-n2c(=O)cc(N3CCN(Cc4ccccc4)CC3)[nH]c2=O)cc1 | 87% | 105% (inactive) | 87% (inactive) | 94% (inactive) | 92.7% (inactive) | -17.5% (inactive) | 110% | 92.7% | 0.26% (inactive) | -4% (inactive)
29 | CC(Oc1ccccc1)C(=O)Nc1ccc(S(=O)(=O)NCC2CCCO2)cc1 (stereo not given) | 89.5% | 94.5% (inactive) | 89.5% (inactive) | 101% (inactive) | 98.7% (inactive) | 4.12% (inactive) | 94.6% | 98.7% | -1.73% (inactive) | -5.71% (inactive)
